LMPTP block – LMPTP phosphatase inhibitors, primary screen, biochemical, fluorescence intensity, uHTS. Low molecular weight phosphotyrosine protein phosphatase (Homo sapiens), P24666. recombinant LMPTP-A, OMFP fluorogenic substrate. inhibition, % at 20 µM. 360,000 tested, 0.22% active. AID 651560, 2012;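 active = compounds that cut the enzyme signal by at least half of the control window in the single-dose screen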;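 also: plate controls were DMSO wells with enzyme plus substrate for no effect and substrate without enzyme for full effect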
Target sequence (P24666 whole entry, looked up): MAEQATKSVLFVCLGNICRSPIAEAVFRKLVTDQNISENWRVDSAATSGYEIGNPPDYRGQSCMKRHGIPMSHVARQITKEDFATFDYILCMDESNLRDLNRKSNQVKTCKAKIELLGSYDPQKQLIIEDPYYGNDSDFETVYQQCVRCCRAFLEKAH
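Test system – LMPTP-A phosphatase enzyme · Quantity – 0.625 nM LMPTP-A final · Reagent – OMFP substrate, 400 µM final · Dosing – one test concentration per compound, 20 µM, with 3% DMSO overall · Timing – 50 min enzyme reaction at room temperature, protected from light · Detection – fluorescence intensity · Controls – substrate-only low control, DMSO enzyme-plus-substrate high control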
Scp1 inh – Scp-1 phosphatase inhibitors, primary screen, biochemical, colorimetric, uHTS; Recombinant Scp1, phosphopeptide, malachite green phosphate absorbance; 340,000 tested, 0.88% active; inhibition, % at 20 µM; AID 493091, 2011; Carboxy-terminal domain RNA polymerase II polypeptide A small phosphatase 1 (Homo …;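 active = inhibition above about 50% at 20 µM, limit read from the data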;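 also: plate controls were DMSO wells with enzyme for no effect and wells lacking enzyme for full effect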
Target sequence (Q9GZU7 76-261 limits assumed): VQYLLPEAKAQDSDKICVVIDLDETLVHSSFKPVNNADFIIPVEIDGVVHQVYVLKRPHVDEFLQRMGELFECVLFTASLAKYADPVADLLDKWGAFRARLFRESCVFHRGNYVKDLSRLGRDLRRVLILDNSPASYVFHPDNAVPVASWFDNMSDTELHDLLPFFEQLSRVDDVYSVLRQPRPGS
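Material – SCP-1 phosphatase catalytic domain, residues 76-261 · Buffer or medium – Acidic Tris acetate buffer with magnesium and detergent · Also added – Phospho 17-mer peptide substrate · Compound – single 20 µM dose, 1% DMSO · Times – 45 min room-temperature reaction, 5 min colour, 30 min stabiliser · Technique – Phosphate-binding colour reagent, absorbance read at 630 nm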
DNMT1 block – human DNMT1 methyltransferase inhibitors, primary screen, biochemical, molecular beacon, fluorescence, HinP1I cleavage, uHTS | 360,000 tested, 0.83% active | inhibition (reported as % activation of signal), % at 10 µM | AID 588458, 2011 | DNA (cytosine-5)-methyltransferase 1 (Homo sapiens), P26358; in the data active = inhibition above about 50%
SUMO1 PPI mod – modulators of SUMO1 protein-protein interactions, primary screen, biochemical, uHTS; Small ubiquitin-related modifier 1 (Homo sapiens), P63165; SUMO1 binding to a labelled peptide, TR-FRET, 1 h; inhibition, % at 20 µM; 360,000 tested, 0.33% active; AID 602429, 2012; in the data active = inhibition above about 37%
Target sequence (P63165 whole entry, looked up): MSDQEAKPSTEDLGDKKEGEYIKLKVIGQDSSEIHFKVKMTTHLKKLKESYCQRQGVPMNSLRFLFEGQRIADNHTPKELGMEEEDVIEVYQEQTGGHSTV
STEP block – STEP phosphatase inhibitors, primary screen, biochemical, fluorescence intensity, uHTS; Tyrosine-protein phosphatase non-receptor type 5 (Homo sapiens), P54829; 360,000 tested, 0.25% active; AID 588621, 2011; recombinant STEP, OMFP fluorogenic substrate; inhibition, % at 20 µM;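 active = inhibition at 20 µM, scaled per plate between control wells, above about 37%, limit read from the data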;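 also: 0% = DMSO with enzyme and substrate and 100% = substrate only without enzyme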
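material = STEP tyrosine phosphatase | reagent = fluorogenic phosphatase substrate OMFP at 25 µM final | doses = single compound dose of 20 µM, 1% DMSO final | schedule = 20 min reaction, room temperature, in the dark | measured by = fluorescence, 480/540 nm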
HKDC1 inhibitor – HKDC1 hexokinase inhibitors, primary screen, biochemical, fluorescence, uHTS; Q2TB90; 340,000 tested, 0.16% active; recombinant HKDC1, G6PDH/diaphorase resazurin coupled fluorescence; inhibition, % at 20 µM;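 active = inhibition above about 35% when tested at 20 µM, limit read from the data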;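 also: plate controls were DMSO wells with enzyme for no effect and DMSO wells lacking enzyme for full effect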
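System: Recombinant HKDC1 hexokinase | Amount: HKDC1 at 5 µg/mL | Reagent: Glucose with 1 mM ATP | Doses: Single 20 µM dose | Incubation: Reaction time 90 min, room temperature, protected from light | Signal: Coupled resazurin fluorescence, excitation 525 nm, emission 613 nm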
Beacon interf DR – spectral interference with molecular beacon fluorescence, dose response, artefact control for DNMT1 inhibitor project, biochemical, fluorescent molecular beacon | IC50, µM | shares compounds with DNMT1 block | 200 tested, under 10 active | spectral interference counter-screen
DNMT1 inh conf – DNMT1 methyltransferase inhibitor retest, confirmation, biochemical, molecular beacon, fluorescence, single concentration; inhibition, % at 10 µM; DNMT1 molecular beacon HinP1I cleavage; 2,300 tested, 8% active; shares compounds with DNMT1 block; AID 602385, 2012;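 active = average inhibition of at least 30% in the single-concentration confirmation test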
DNMT1 interf – shows spectral interference in the DNMT1 beacon assay; activation (fluorescence interference), % at 10 µM; DNMT1 molecular beacon spectral interference counterscreen, fluorescence 485/520; 2,300 tested, 1% active; AID 602387; shares compounds with DNMT1 block;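 active = activation of at least 30% at 10 µM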;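 also: DNMT1 catalytic domain with a HinP1I cleavage step and a FAM/dabcyl DNA beacon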
STEP conf – STEP phosphatase inhibitor hit confirmation, biochemical, fluorescence intensity, single concentration; shares compounds with STEP block; recombinant STEP, OMFP fluorogenic substrate; inhibition, % at 20 µM; 520 tested, 32% active; AID 623866, 2012;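 also: 0% = enzyme with substrate plus DMSO and 100% = substrate without enzyme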
The depositor's hits bear a star; . = no result shown. A selection: hits, their analogues and other compounds. The true share with any hit is near 1.8%. Unless noted, no rule for the calls is given here.

SMILES	LMPTP block	Scp1 inh	DNMT1 block	SUMO1 PPI mod	STEP block	HKDC1 inhibitor	DNMT1 inh conf	DNMT1 interf	others
CSc1nc(N)c(N=Nc2ccc([As](=O)(O)O)cc2)c(=O)[nH]1	43	16	18	39*	0	25	.	.
CCCCN1C(=O)/C(=C/c2ccc(N(C)C)cc2)C(=O)N(Cc2ccco2)C1=O	3	22	80*	7	-4	2	1	-1
O=C1c2ccccc2-c2cccc3cccc1c23	11	49	54*	-15	6	0	35*	2	Beacon interf DR=>99
CCOC(=O)[C@]12Cc3cc(Cl)ccc3[C@H]1N(C(C)C)C(=O)c1ccccc12	0	.	.	9	.	.	.	.
Nc1ccc2ccc3cccc[n+]3c2c1	39	0	109*	-14	-35	9	.	.
CCCCCN1C(=O)c2cc(OC)ccc2[C@@]2(C(=O)OCC)Cc3cc(Cl)ccc3[C@@H]12	6	.	.	4	.	.	.	.
CN(C)[C@@H]1C(=O)C(C(N)=O)=C(O)[C@@]2(O)C(=O)C3=C(O)c4c(O)ccc(Cl)c4[C@@](C)(O)C3C[C@@H]12 (some centres undefined)	19	-1	56*	14	2	5	2	0
CCOC(=O)[C@]12Cc3cc(OC)ccc3[C@H]1N(CCC(=O)OC)C(=O)c1cc(OC)ccc12	0	.	.	5	.	.	.	.
O=Cc1c(C(=O)O)n(Cc2ccc(Cl)cc2)c2ccccc12	0	-3	95*	10	-6	-8	15	1
Cc1cc(C)cc(N2C(=O)NC(=O)/C(=C\C=C\c3ccco3)C2=O)c1	2	4	74*	4	2	6	2	-3
CNCC(=O)c1ccc(O)c(O)c1	56*	.	2	3	2	.	.	.
CCC(C)N1C(=O)/C(=C/c2ccc3c(c2)CCN3CCCCl)C(=O)NC1=S (centres undefined)	2	-5	85*	-1	0	15	12	-3
O=C1NC(=O)N(Cc2ccc(F)cc2)C(=O)/C1=C\C=C\c1ccco1	1	14	26	11	2	18	.	.
C=C(C)CC1(CC)C(=O)NC(=S)NC1=O	-2	-4	3	2	-4	-7	.	.
Clc1cccc(N2Cc3cc(-c4ccccc4)ccc3-n3nncc3C2)c1	4	.	7	32	-2	.	.	.
NN=C1C(Cl)=C(Cl)C(Cl)=C1Cl	84*	.	108*	12	72*	.	.	.	STEP conf=67*
Cc1ccc2c(c1)C1CN(C)CCC1N2C(=O)c1cccs1 (centres undefined)	0	-12	-1	2	-3	-5	.	.
CN1C(=O)NC(=O)/C(=C\c2ccc([N+](=O)[O-])o2)C1=O	11	53*	101*	34	44*	6	112*	-2	Beacon interf DR=>99
CC1C(=O)CC2(C(C)C)CC12 (centres undefined)	0	.	1	3	-3	.	.	.
COC12CCC3(CC1C(C)(O)C(C)(C)C)[C@H]1Cc4ccc(O)c5c4[C@@]3(CCN1CC1CC1)C2O5 (some centres undefined)	0	-6	-9	-3	0	3	.	.
